Measurements as given in ChEMBL document CHEMBL3580647, “Discovery of potent indenoisoquinoline topoisomerase I poisons lacking the 3-nitro toxicophore” (J Med Chem, 2015).
The source made the active and inactive calls. The calls are words filed in the database; no cut-off is given here.

What was measured:
[1] = molecular target: T1, DNA topoisomerase 1 (Homo sapiens) (UniProt P11387); experiment: Inhibition of recombinant topoisomerase 1 (unknown origin) assessed as DNA cleavage using 3'-[32P]-labeled 117-bp DNA oligonucleotide at 1 uM by PAGE assay; set-up: Activity: scale not given: the % may be the effect or the level left
T1 sequence (whole entry): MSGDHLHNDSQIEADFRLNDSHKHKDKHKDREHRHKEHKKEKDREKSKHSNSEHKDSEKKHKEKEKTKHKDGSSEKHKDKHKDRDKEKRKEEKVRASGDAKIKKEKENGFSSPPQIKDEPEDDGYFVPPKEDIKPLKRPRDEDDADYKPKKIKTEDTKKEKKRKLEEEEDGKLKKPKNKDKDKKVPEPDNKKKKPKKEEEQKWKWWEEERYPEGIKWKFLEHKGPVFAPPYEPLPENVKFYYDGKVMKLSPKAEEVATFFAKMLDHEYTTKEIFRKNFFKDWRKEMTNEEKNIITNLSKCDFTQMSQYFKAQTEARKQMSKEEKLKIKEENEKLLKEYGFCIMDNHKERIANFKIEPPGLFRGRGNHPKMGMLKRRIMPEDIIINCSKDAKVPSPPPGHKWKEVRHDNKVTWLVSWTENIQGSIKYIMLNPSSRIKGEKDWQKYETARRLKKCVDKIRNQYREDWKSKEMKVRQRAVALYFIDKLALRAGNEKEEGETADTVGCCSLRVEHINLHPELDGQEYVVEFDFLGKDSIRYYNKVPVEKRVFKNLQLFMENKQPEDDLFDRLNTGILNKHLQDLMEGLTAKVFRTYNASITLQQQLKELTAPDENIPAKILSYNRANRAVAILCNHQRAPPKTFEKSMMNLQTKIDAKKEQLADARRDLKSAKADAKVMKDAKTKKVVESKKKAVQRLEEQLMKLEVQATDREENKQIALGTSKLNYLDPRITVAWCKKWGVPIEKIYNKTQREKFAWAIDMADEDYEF
How it was run: (§1)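 Approx. 2 nM 3′-[³²P]-labeled double-stranded DNA incubated with recombinant Top1 and compound at 0.1, 1, 10 or 100 μM for 20 min at 25 °C. Stopped with 0.5% SDS and run on a denaturing gel. […] Run twice.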

[2] = (§2) Growth inhibition of human NCI60 cells assessed as cell growth at 10 uM; assay type: functional; details: read-out: Activity
How it was run: (§3)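 NCI-60 single-dose screen at 10 μM across ~60 human cancer cell lines. Reported as growth percent relative to vehicle-treated control, averaged over all lines tested as a mean growth percent.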

SN12C = experiment: Growth inhibition of human SN12C cells by five-dose growth inhibition assay; assay type: functional
[3] = molecular target: T1, DNA topoisomerase 1 (Homo sapiens); experiment: Inhibition of recombinant topoisomerase 1 (unknown origin) assessed as DNA cleavage using 3'-[32P]-labeled 117-bp DNA oligonucleotide at 10 uM by PAGE assay; how it was run: as §1
MCF7 = experiment: Growth inhibition of human MCF7 cells by five-dose growth inhibition assay; assay type: functional
UACC-62 = experiment: Growth inhibition of human UACC62 cells by five-dose growth inhibition assay; assay type: functional
[4] = Growth inhibition of human SF539 cells by five-dose growth inhibition assay; assay type: functional; details: SF-539
DU-145 = experiment: Growth inhibition of human DU145 cells by five-dose growth inhibition assay; assay type: functional
[5] = molecular target: T1, DNA topoisomerase 1 (Homo sapiens); experiment: Inhibition of recombinant topoisomerase 1 (unknown origin) assessed as DNA cleavage using 3'-[32P]-labeled 117-bp DNA oligonucleotide at 0.1 uM by PAGE assay; how it was run: as §1
HCT-116 = experiment: Growth inhibition of human HCT116 cells by five-dose growth inhibition assay; assay type: functional
HOP-62 = experiment: Growth inhibition of human HOP62 cells by five-dose growth inhibition assay; assay type: functional
OVCAR-3 = experiment: Growth inhibition of human OVCAR3 cells by five-dose growth inhibition assay; assay type: functional
[6] = molecular target: T1, DNA topoisomerase 1 (Homo sapiens); experiment: Inhibition of recombinant topoisomerase 1 (unknown origin) assessed as DNA cleavage using 3'-[32P]-labeled 117-bp DNA oligonucleotide at 100 uM by PAGE assay; how it was run: as §1
NCI60 = experiment: as §2; assay type: functional; how it was run: as §3

Activity [1]	inhibition [3]	GI50 (MCF7)	inhibition [1]	GI50 (DU-145)	inhibition [5]	GI50 (HCT-116)	GI50 (OVCAR-3)	inhibition [6]	SMILES	growth at 10 µM [2]	GI50 (SN12C)	GI50 (UACC-62)	GI50 [4]	GI50 (HOP-62)	Activity (NCI60)
100%	–	–	–	–	–	–	–	–	O=C1c2ccccc2-c2c1c1ccc([N+](=O)[O-])cc1c(=O)n2C[C@H](O)CO	–	–	–	–	–	–
50%	–	–	–	–	–	–	–	–	O=C1c2ccccc2-c2c1c1ccc(Br)cc1c(=O)n2C[C@H](O)CO	46.8%	–	–	–	–	–
50%	Active	372 nM	Active	4070 nM	Active	1620 nM	6030 nM	Active	O=C1c2ccccc2-c2c1c1ccc(Cl)cc1c(=O)n2CCCN1CCOCC1	44.7%	5010 nM	3310 nM	2400 nM	2140 nM	–
50%	–	33 nM	–	562 nM	–	112 nM	4680 nM	–	N#Cc1ccc2c3c(n(CCCn4ccnc4)c(=O)c2c1)-c1ccccc1C3=O	41.1%	575 nM	407 nM	501 nM	537 nM	–
50%	–	331 nM	–	977 nM	–	–	–	–	CN(C)CCCn1c2c(c3ccncc3c1=O)C(=O)c1ccccc1-2	–	955 nM	–	708 nM	–	–
75%	Active	31 nM	Active	–	Active	–	–	Active	O=C1c2ccccc2-c2c1c1ccc(Cl)cc1c(=O)n2CCCn1ccnc1	0.06%	110 nM	74 nM	204 nM	–	–
75%	–	–	–	–	–	–	–	–	O=C1c2ccccc2-c2c1c1ccc(Br)cc1c(=O)n2CCCN1CCOCC1	84%	–	–	–	–	–
20%	–	–	–	–	–	–	–	–	COC(=O)c1ccc2c3c(n(CCCN4CCOCC4)c(=O)c2c1)-c1ccccc1C3=O	87.5%	–	–	–	–	–
50%	–	316 nM	–	692 nM	–	398 nM	100000 nM	–	COC(=O)c1ccc2c3c(n(CCCn4ccnc4)c(=O)c2c1)-c1ccccc1C3=O	62.1%	525 nM	100000 nM	490 nM	589 nM	–
50%	–	191 nM	–	676 nM	–	251 nM	3310 nM	–	O=C1c2ccccc2-c2c1c1ccc(Br)cc1c(=O)n2CCCn1ccnc1	27.3%	468 nM	427 nM	676 nM	513 nM	–
50%	–	–	–	–	–	–	–	–	CS(=O)(=O)c1ccc2c3c(n(CCCn4ccnc4)c(=O)c2c1)-c1ccccc1C3=O	59.4%	–	–	–	–	–
20%	–	–	–	–	–	–	–	–	O=C1c2ccccc2-c2c1c1cc(C(F)(F)F)ccc1c(=O)n2C[C@H](O)CO	82.7%	–	–	–	–	–
100%	–	–	–	–	–	30 nM	–	–	CC[C@@]1(O)C(=O)OCc2c1cc1n(c2=O)Cc2cc3c(CN(C)C)c(O)ccc3nc2-1 [TOPOTECAN]	–	20 nM	–	10 nM	–	–
20%	Active	–	Active	–	Active	–	–	Active	O=C1c2ccccc2-c2c1c1ccc(I)cc1c(=O)n2CCCN1CCOCC1	96%	–	–	–	–	–
20%	–	–	–	–	–	–	–	–	N#Cc1ccc2c3c(n(C[C@H](O)CO)c(=O)c2c1)-c1ccccc1C3=O	42.6%	–	–	–	–	–
70%	–	–	–	–	–	–	–	–	O=C1c2ccccc2-c2c1c1ccc([N+](=O)[O-])cc1c(=O)n2CCCN1CCOCC1	–	–	–	–	–	–
50%	–	–	–	–	–	–	–	–	N#Cc1ccc2c3c(n(CCCN4CCOCC4)c(=O)c2c1)-c1ccccc1C3=O	102%	–	–	–	–	–
20%	–	427 nM	–	2510 nM	–	741 nM	4370 nM	–	CSc1ccc2c3c(n(C[C@H](O)CO)c(=O)c2c1)-c1ccccc1C3=O	39.7%	1950 nM	1380 nM	2340 nM	1820 nM	–
20%	–	257 nM	–	1100 nM	–	646 nM	1510 nM	–	O=C1c2ccccc2-c2c1c1ccc(C(F)(F)F)cc1c(=O)n2CCCn1ccnc1	6.57%	1780 nM	537 nM	1290 nM	407 nM	–
20%	–	–	–	–	–	–	–	–	O=C1c2ccccc2-c2c1c1cc(C(F)(F)F)ccc1c(=O)n2CCCn1ccnc1	49.3%	–	–	–	–	–
75%	Active	135 nM	Active	575 nM	Active	309 nM	1290 nM	Active	O=C1c2ccccc2-c2c1c1ccc(F)cc1c(=O)n2CCCn1ccnc1	-8.15%	437 nM	245 nM	417 nM	490 nM	–
20%	–	–	–	–	–	–	–	–	COC(=O)c1ccc2c3c(n(C[C@H](O)CO)c(=O)c2c1)-c1ccccc1C3=O	–	–	–	–	–	inactive
50%	–	–	–	–	–	–	–	–	CS(=O)(=O)c1ccc2c3c(n(C[C@H](O)CO)c(=O)c2c1)-c1ccccc1C3=O	96.7%	–	–	–	–	–
50%	–	–	–	–	–	–	–	–	O=C1c2ccccc2-c2c1c1ccc(F)cc1c(=O)n2C[C@H](O)CO	61.1%	–	–	–	–	–
50%	–	257 nM	–	2090 nM	–	437 nM	2240 nM	–	O=C1c2ccccc2-c2c1c1ccc(Cl)cc1c(=O)n2C[C@H](O)CO	14.5%	977 nM	398 nM	417 nM	692 nM	–
20%	–	–	–	–	–	–	–	–	CSc1ccc2c3c(n(CCCn4ccnc4)c(=O)c2c1)-c1ccccc1C3=O	42.6%	–	–	–	–	–
75%	Active	347 nM	Active	–	Active	1290 nM	4270 nM	Active	O=C1c2ccccc2-c2c1c1ccc(F)cc1c(=O)n2CCCN1CCOCC1	30.3%	2340 nM	1380 nM	2950 nM	2090 nM	–
20%	–	–	–	–	–	–	–	–	O=C1c2ccccc2-c2c1c1ccc(C(F)(F)F)cc1c(=O)n2C[C@H](O)CO	52.2%	–	–	–	–	–
50%	–	74 nM	–	603 nM	–	200 nM	3890 nM	–	O=C1c2ccccc2-c2c1c1ccc(I)cc1c(=O)n2CCCn1ccnc1	43.5%	708 nM	2290 nM	550 nM	437 nM	–
100%	–	2170 nM	–	–	–	–	–	–	O=C1c2ccccc2-c2c1c1ccc([N+](=O)[O-])cc1c(=O)n2CCCn1ccnc1	–	–	–	–	–	–

SMILES	Activity [1]	inhibition [3]	GI50 (MCF7)	inhibition [1]	GI50 (DU-145)	inhibition [5]	GI50 (HCT-116)	GI50 (OVCAR-3)	inhibition [6]	growth at 10 µM [2]	GI50 (SN12C)	GI50 (UACC-62)	GI50 [4]	GI50 (HOP-62)	Activity (NCI60)
O=C1c2ccccc2-c2c1c1ccncc1c(=O)n2CCCn1ccnc1	20%	–	–	–	–	–	–	–	–	47.5%	–	–	–	–	–
O=C1c2ccccc2-c2c1c1ccncc1c(=O)n2CCCN1CCOCC1	50%	–	–	–	–	–	–	–	–	–	–	–	–	–	inactive
